Experimental findings from ChEMBL document CHEMBL3259528, “Exploring 5-nitrofuran derivatives against nosocomial pathogens: synthesis, antimicrobial activity and chemometric analysis” (2014) are described below.

As usually defined, the MIC is the lowest concentration found to suppress growth. Broadly, the MIC90 is the lowest concentration that inhibits either 90% of growth or 90% of the strains tested, depending on the study. A high value points to lower susceptibility.

Converted amounts (≈) assume the structure as drawn. The source made the active and inactive calls. No cut-off for these calls is given here.

The test system of test [1] is Staphylococcus aureus. The experiment in a line: Antimicrobial activity against Staphylococcus aureus ATCC 29213 after 24 to 48 hrs by two-fold broth microdilution method. It is filed as functional. (Dilution methods test growth across graded concentrations, often in twofold steps.)
Another test has as its system Enterococcus faecalis. Nature of the test: Antimicrobial activity against Enterococcus faecalis ATCC 29212 after 24 to 48 hrs by two-fold broth microdilution method. The test is classed as functional.
The subject of another test is Escherichia coli. Nature of the test: Antimicrobial activity against Escherichia coli ATCC 25922 after 24 to 48 hrs by two-fold broth microdilution method. The test is classed as functional.
For the next test, the system named is Candida albicans. The experiment in a line: Antimicrobial activity against Candida albicans ATCC 537Y after 48 hrs by two-fold broth microdilution method. The test is classed as functional. Put shortly:
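Two-fold serial dilutions in RPMI 1640 per CLSI M27-A2. Stocks in DMSO/RPMI 1:20 v/v. Test range 1.0–64 µM. Inoculum set to 0.5 McFarland, then diluted in saline and RPMI 1640. Plates held at 35 °C for 48 h. MIC is the lowest concentration giving prominent growth reduction. Run in triplicate.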

The next test relates to Klebsiella pneumoniae. The experiment in a line: Antimicrobial activity against Klebsiella pneumoniae ATCC 700603 at 128 uM after 24 to 48 hrs by two-fold broth microdilution method. The test is classed as functional, organism-based. Put shortly: (§1)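 Antibacterial microdilution in CAMH, inoculum 0.5 McFarland diluted in saline/CAMH, 35 °C for 18 h, with further reads at 24 and 48 h. Activity is scored at the maximum tested concentration, 128 µM. Triplicate.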

The subject of the next test is Enterobacter cloacae. Nature of the test: Antimicrobial activity against Enterobacter cloacae ATCC 23355 at 128 uM after 24 to 48 hrs by two-fold broth microdilution method. The test is classed as functional, organism-based. In a few lines:
as §1

In the next test the test system is Serratia marcescens. Nature of the test: Antimicrobial activity against Serratia marcescens ATCC 14576 at 128 uM after 24 to 48 hrs by two-fold broth microdilution method. It is filed as functional, organism-based. In a few lines: as §1
In test [2] the test system is Staphylococcus aureus. Nature of the test: Antimicrobial activity against Staphylococcus aureus ATCC 29213 after 18 hrs by modified broth microdilution method. The test is classed as functional. Put shortly: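 PGI90, the concentration giving 90% growth inhibition, fitted with an exponential growth curve from at least seven concentrations of the MIC assay. Inhibition % = [(Ac − Ap)/Ac] × 100 from A620 of drug-free control versus drug-treated culture. Checked by a modified broth microdilution (Phase 2).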

Turning to `COc1ccc(C(=O)N/N=C/c2ccc([N+](=O)[O-])o2)cc1`, the MIC against Staphylococcus aureus [1] was 4 µM (≈ 1.16 µg/mL); against Enterococcus faecalis, 8 µM (≈ 2.31 µg/mL); against Escherichia coli, 32 µM (≈ 9.26 µg/mL); with Candida albicans it was 32 µM (≈ 9.26 µg/mL). Besides, the MIC90 amounted to 4.11 µM (≈ 1.19 µg/mL) in the test with Staphylococcus aureus [1], 14.6 µM (≈ 4.23 µg/mL) against Enterococcus faecalis, 84 µM (≈ 24.3 µg/mL) in the test on Escherichia coli and 54.6 µM (≈ 15.8 µg/mL) against Candida albicans. The result in the test on Klebsiella pneumoniae, with Enterobacter cloacae and with Serratia marcescens was inactive. The “log(1/MIC>90)” value in the test with Staphylococcus aureus [2] was found to be 5.39.
In the case of `O=C(N/N=C/c1ccc([N+](=O)[O-])o1)c1ccccc1`, the minimum inhibitory concentration (MIC) with Staphylococcus aureus [1] was 4 µM (≈ 1.04 µg/mL); in the test on Enterococcus faecalis it was 32 µM (≈ 8.3 µg/mL); against Escherichia coli, 16 µM (≈ 4.15 µg/mL); against Candida albicans, 32 µM (≈ 8.3 µg/mL). In addition, the MIC90 against Staphylococcus aureus [1] worked out at 5.27 µM (≈ 1.37 µg/mL); in the test with Enterococcus faecalis it was 58.8 µM (≈ 15.2 µg/mL); against Escherichia coli, 30.4 µM (≈ 7.89 µg/mL); in the test on Candida albicans, 60.3 µM (≈ 15.6 µg/mL). The outcome in the test on Klebsiella pneumoniae, with Enterobacter cloacae and with Serratia marcescens was inactive. Besides, in the test with Staphylococcus aureus [2], the “log(1/MIC>90)” value is on record as 5.28.
For `O=C(N/N=C/c1ccc([N+](=O)[O-])o1)c1ccc(Cl)c(Cl)c1`, the MIC against Staphylococcus aureus [1] was determined as 4 µM (≈ 1.31 µg/mL); against Enterococcus faecalis, 32 µM (≈ 10.5 µg/mL); against Escherichia coli, 64 µM (≈ 21 µg/mL); against Candida albicans it was 16 µM (≈ 5.25 µg/mL). For the same compound, the MIC90 in the test on Staphylococcus aureus [1] is 7.49 µM (≈ 2.46 µg/mL); in the test with Enterococcus faecalis, 59.7 µM (≈ 19.6 µg/mL); with Escherichia coli, 85 µM (≈ 27.9 µg/mL); against Candida albicans it was 32.2 µM (≈ 10.6 µg/mL). Further, the result with Klebsiella pneumoniae, in the test on Enterobacter cloacae and with Serratia marcescens was inactive. Also, in the test with Staphylococcus aureus [2], the “log(1/MIC>90)” value was found to be 5.5.
For the compound `O=C(N/N=C/c1ccc([N+](=O)[O-])o1)c1ccc(Cl)cc1Cl`, the MIC with Staphylococcus aureus [1] amounted to 4 µM (≈ 1.31 µg/mL); in the test on Enterococcus faecalis, 32 µM (≈ 10.5 µg/mL); with Escherichia coli, 64 µM (≈ 21 µg/mL); with Candida albicans it was 32 µM (≈ 10.5 µg/mL). Also, the MIC90 was determined as 4.83 µM (≈ 1.58 µg/mL) against Staphylococcus aureus [1], 58.7 µM (≈ 19.3 µg/mL) with Enterococcus faecalis, 87.7 µM (≈ 28.8 µg/mL) with Escherichia coli and 48 µM (≈ 15.8 µg/mL) against Candida albicans. The result in the test on Klebsiella pneumoniae, in the test on Enterobacter cloacae and in the test with Serratia marcescens was inactive. In the test on Staphylococcus aureus [2], the “log(1/MIC>90)” value was found to be 5.13.
Turning to `O=C(N/N=C/c1ccc([N+](=O)[O-])o1)c1ccc(Cl)cc1`, the minimum inhibitory concentration (MIC) in the test with Staphylococcus aureus [1] is 4 µM (≈ 1.17 µg/mL); in the test on Enterococcus faecalis, 32 µM (≈ 9.4 µg/mL); against Escherichia coli it was 64 µM (≈ 18.8 µg/mL); with Candida albicans it was 32 µM (≈ 9.4 µg/mL). Also, the MIC90 was determined as 5.52 µM (≈ 1.62 µg/mL) in the test on Staphylococcus aureus [1], 40.7 µM (≈ 12 µg/mL) with Enterococcus faecalis, 102 µM (≈ 30 µg/mL) against Escherichia coli and 53 µM (≈ 15.6 µg/mL) with Candida albicans. For the same compound, the result in the test with Klebsiella pneumoniae, with Enterobacter cloacae and in the test on Serratia marcescens was inactive. In addition, the “log(1/MIC>90)” value with Staphylococcus aureus [2] worked out at 5.26.
As for `CCCCOc1ccc(C2=NN(C(C)=O)C(c3ccc([N+](=O)[O-])o3)O2)cc1` (stereo not drawn), the MIC against Staphylococcus aureus [1] was found to be 16 µM (≈ 5.97 µg/mL); with Escherichia coli, 64 µM (≈ 23.9 µg/mL); against Candida albicans, 32 µM (≈ 11.9 µg/mL). Besides, the MIC90 in the test with Staphylococcus aureus [1] was 16.9 µM (≈ 6.3 µg/mL); with Escherichia coli it was 77.9 µM (≈ 29.1 µg/mL); in the test with Candida albicans, 41 µM (≈ 15.3 µg/mL). Moreover, the result with Klebsiella pneumoniae, in the test on Enterobacter cloacae and with Serratia marcescens was inactive. The “log(1/MIC>90)” value in the test on Staphylococcus aureus [2] was found to be 4.77.
Consider `Cc1cc(NS(=O)(=O)c2ccc(N)cc2)no1` [SULFAMETHOXAZOLE], for which the lowest concentration to inhibit growth with Escherichia coli (MIC) was 16 µM (≈ 4.05 µg/mL). Also, in the test with Serratia marcescens, the result was inactive.
Consider `CCC(C)n1ncn(-c2ccc(N3CCN(c4ccc(OCC5COC(Cn6cncn6)(c6ccc(Cl)cc6Cl)O5)cc4)CC3)cc2)c1=O` (stereo not drawn) [ITRACONAZOLE], for which, in the test on Candida albicans, the MIC is less than 20 µM.
